From ChEMBL document CHEMBL4033712, “Synthesis and biological evaluation of new C-12(α/β)-(N-) sulfamoyl-phenylamino-14-deoxy-andrographolide derivatives as potent anti-cancer agents” (Bioorg Med Chem Lett, 2017)

Experiments:
Assay type in all cases: functional
CCRF-CEM = assay: Anticancer activity against human CCRF-CEM cells assessed as cell growth at 10 uM after 48 hrs by sulforhodamine B assay relative to control; conditions: read-out: Activity
Procedure, shortened: (§1)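 Single-dose NCI-60 panel screen: compound added at 10 µM and the culture incubated 48 h. The end point was read by protein staining with sulforhodamine B. The value is percent growth of treated cells relative to untreated control cells, reported as a mean graph across the panel.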

MOLT-4 = assay: Anticancer activity against human MOLT4 cells assessed as cell growth at 10 uM after 48 hrs by sulforhodamine B assay relative to control; conditions: MOLT-4, 48 h, read-out: Activity; procedure, shortened: as §1
SR = assay: Anticancer activity against human SR cells assessed as cell growth at 10 uM after 48 hrs by sulforhodamine B assay relative to control; conditions: read-out: Activity
Procedure, shortened: (§2)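 NCI-60 single-dose screen: compound added at 10 µM, cultures incubated 48 h. End point by sulforhodamine B protein-binding dye. Value reported as percent growth of treated cells relative to untreated control cells.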

HOP-62 = assay: Anticancer activity against human HOP62 cells assessed as cell growth at 10 uM after 48 hrs by sulforhodamine B assay relative to control; conditions: HOP-62, 48 h, read-out: Activity; procedure, shortened: as §1
NCI-H226 = assay: Anticancer activity against human NCI-H226 cells assessed as cell growth at 10 uM after 48 hrs by sulforhodamine B assay relative to control; conditions: NCI-H226, 48 h, read-out: Activity; procedure, shortened: as §1
NCI-H23 = assay: Anticancer activity against human NCI-H23 cells assessed as cell growth at 10 uM after 48 hrs by sulforhodamine B assay relative to control; conditions: NCI-H23, 48 h, read-out: Activity; procedure, shortened: as §1
NCI-H460 = assay: Anticancer activity against human NCI-H460 cells assessed as cell growth at 10 uM after 48 hrs by sulforhodamine B assay relative to control; conditions: NCI-H460, 48 h, read-out: Activity; procedure, shortened: as §1
COLO 205 = assay: Anticancer activity against human COLO205 cells assessed as cell growth at 10 uM after 48 hrs by sulforhodamine B assay relative to control; conditions: COLO 205, 48 h, read-out: Activity; procedure, shortened: as §1
HCC 2998 = assay: Anticancer activity against human HCC2998 cells assessed as cell growth at 10 uM after 48 hrs by sulforhodamine B assay relative to control; conditions: HCC 2998, 48 h, read-out: Activity; procedure, shortened: as §1
HCT-15 = assay: Anticancer activity against human HCT15 cells assessed as cell growth at 10 uM after 48 hrs by sulforhodamine B assay relative to control; conditions: HCT-15, 48 h, read-out: Activity; procedure, shortened: as §1
HT-29 = assay: Anticancer activity against human HT-29 cells assessed as cell growth at 10 uM after 48 hrs by sulforhodamine B assay relative to control; conditions: HT-29, 48 h, read-out: Activity; procedure, shortened: as §1
SW-620 = assay: Anticancer activity against human SW620 cells assessed as cell growth at 10 uM after 48 hrs by sulforhodamine B assay relative to control; conditions: SW-620, 48 h, read-out: Activity; procedure, shortened: as §2
SF-295 = assay: Anticancer activity against human SF295 cells assessed as cell growth at 10 uM after 48 hrs by sulforhodamine B assay relative to control; conditions: SF-295, 48 h, read-out: Activity; procedure, shortened: as §1
MDA-MB-435 = assay: Anticancer activity against human MDA-MB-435 cells assessed as cell growth at 10 uM after 48 hrs by sulforhodamine B assay relative to control; conditions: MDA-MB-435, 48 h, read-out: Activity; procedure, shortened: as §1
SK-MEL-28 = assay: Anticancer activity against human SK-MEL-28 cells assessed as cell growth at 10 uM after 48 hrs by sulforhodamine B assay relative to control; conditions: SK-MEL-28, 48 h, read-out: Activity; procedure, shortened: as §1
SK-MEL-5 = assay: Anticancer activity against human SK-MEL-5 cells assessed as cell growth at 10 uM after 48 hrs by sulforhodamine B assay relative to control; conditions: SK-MEL-5, 48 h, read-out: Activity; procedure, shortened: as §1
UACC-62 = assay: Anticancer activity against human UACC62 cells assessed as cell growth at 10 uM after 48 hrs by sulforhodamine B assay relative to control; conditions: UACC-62, 48 h, read-out: Activity; procedure, shortened: as §2
IGROV-1 = assay: Anticancer activity against human IGROV1 cells assessed as cell growth at 10 uM after 48 hrs by sulforhodamine B assay relative to control; conditions: IGROV-1, 48 h, read-out: Activity; procedure, shortened: as §1
OVCAR-3 = assay: Anticancer activity against human OVCAR3 cells assessed as cell growth at 10 uM after 48 hrs by sulforhodamine B assay relative to control; conditions: OVCAR-3, 48 h, read-out: Activity; procedure, shortened: as §1
OVCAR-8 = assay: Anticancer activity against human OVCAR8 cells assessed as cell growth at 10 uM after 48 hrs by sulforhodamine B assay relative to control; conditions: OVCAR-8, 48 h, read-out: Activity; procedure, shortened: as §1
SK-OV-3 = assay: Anticancer activity against human SKOV3 cells assessed as cell growth at 10 uM after 48 hrs by sulforhodamine B assay relative to control; conditions: SK-OV-3, 48 h, read-out: Activity; procedure, shortened: as §1
786-0 = assay: Anticancer activity against human 786-0 cells assessed as cell growth at 10 uM after 48 hrs by sulforhodamine B assay relative to control; conditions: 786-0, 48 h, read-out: Activity; procedure, shortened: as §1
CAKI-1 = assay: Anticancer activity against human Caki1 cells assessed as cell growth at 10 uM after 48 hrs by sulforhodamine B assay relative to control; conditions: CAKI-1, 48 h, read-out: Activity; procedure, shortened: as §1
SN12C = assay: Anticancer activity against human SN12C cells assessed as cell growth at 10 uM after 48 hrs by sulforhodamine B assay relative to control; conditions: read-out: Activity; procedure, shortened: as §1
TK-10 = assay: Anticancer activity against human TK10 cells assessed as cell growth at 10 uM after 48 hrs by sulforhodamine B assay relative to control; conditions: TK-10, 48 h, read-out: Activity; procedure, shortened: as §2
UO-31 = assay: Anticancer activity against human UO31 cells assessed as cell growth at 10 uM after 48 hrs by sulforhodamine B assay relative to control; conditions: UO-31, 48 h, read-out: Activity; procedure, shortened: as §2
PC-3 = assay: Anticancer activity against human PC3 cells assessed as cell growth at 10 uM after 48 hrs by sulforhodamine B assay relative to control; conditions: PC-3, 48 h, read-out: Activity; procedure, shortened: as §1
MCF7 = assay: Anticancer activity against human MCF7 cells assessed as cell growth at 10 uM after 48 hrs by sulforhodamine B assay relative to control; conditions: MCF7, 48 h, read-out: Activity; procedure, shortened: as §1
MDA-MB-231 = assay: Anticancer activity against human MDA-MB-231 cells assessed as cell growth at 10 uM after 48 hrs by sulforhodamine B assay relative to control; conditions: MDA-MB-231, 48 h, read-out: Activity; procedure, shortened: as §1
Hs-578T = assay: Anticancer activity against human Hs 578T cells assessed as cell growth at 10 uM after 48 hrs by sulforhodamine B assay relative to control; conditions: read-out: Activity; procedure, shortened: as §1
BT-549 = assay: Anticancer activity against human BT549 cells assessed as cell growth at 10 uM after 48 hrs by sulforhodamine B assay relative to control; conditions: BT-549, 48 h, read-out: Activity; procedure, shortened: as §1
T47D = assay: Anticancer activity against human T47D cells assessed as cell growth at 10 uM after 48 hrs by sulforhodamine B assay relative to control; conditions: read-out: Activity; procedure, shortened: as §2

Compound | growth at 10 µM (CCRF-CEM) [%] | growth at 10 µM (MOLT-4) [%] | growth at 10 µM (SR) [%] | growth at 10 µM (HOP-62) [%] | growth at 10 µM (NCI-H226) [%] | growth at 10 µM (NCI-H23) [%] | growth at 10 µM (NCI-H460) [%] | growth at 10 µM (COLO 205) [%] | growth at 10 µM (HCC 2998) [%] | growth at 10 µM (HCT-15) [%] | growth at 10 µM (HT-29) [%] | growth at 10 µM (SW-620) [%] | growth at 10 µM (SF-295) [%] | growth at 10 µM (MDA-MB-435) [%] | growth at 10 µM (SK-MEL-28) [%] | growth at 10 µM (SK-MEL-5) [%] | growth at 10 µM (UACC-62) [%] | growth at 10 µM (IGROV-1) [%] | growth at 10 µM (OVCAR-3) [%] | growth at 10 µM (OVCAR-8) [%] | other results
C=C1CC[C@@H]2[C@](C)(COC(C)=O)[C@H](OC(C)=O)CC[C@@]2(C)[C@H]1CC(Nc1ccc(S(=O)(=O)Nc2cc(C)on2)cc1)C1=CCOC1=O (stereo partly specified) | -19.1 | -7.86 | 1.4 | 60.2 | 79.5 | 71 | 79.5 | 29 | 68.3 | 0.18 | -11 | 14.7 | 100 | 35 | 38.1 | 44.1 | 19.8 | 62.6 | 7.95 | 16.1 | growth at 10 µM (SK-OV-3): 109%; growth at 10 µM (786-0): 89.8%; growth at 10 µM (CAKI-1): 44%; growth at 10 µM (SN12C): 31.8%; growth at 10 µM (TK-10): 58.4%; growth at 10 µM (UO-31): 56.9%; growth at 10 µM (PC-3): 70.8%; growth at 10 µM (MCF7): 12.2%; growth at 10 µM (MDA-MB-231): 61.1%; growth at 10 µM (Hs-578T): 89.5%; growth at 10 µM (BT-549): 27.2%; growth at 10 µM (T47D): 63.6%
C=C1CC[C@@H]2[C@](C)(COC(C)=O)[C@H](OC(C)=O)CC[C@@]2(C)[C@H]1CC(Nc1ccc(S(=O)(=O)Nc2nc(C)cc(C)n2)cc1)C1=CCOC1=O (stereo partly specified) | 2.96 | 24.6 | 22.2 | 103 | 86.7 | 84.3 | 90.3 | 77 | 100 | 49.2 | 46.2 | 40 | 97 | 67 | 83.5 | 74.2 | 32.9 | 81.5 | 44.8 | 62 | growth at 10 µM (SK-OV-3): 112%; growth at 10 µM (786-0): 103%; growth at 10 µM (CAKI-1): 74%; growth at 10 µM (SN12C): 38.2%; growth at 10 µM (TK-10): 111%; growth at 10 µM (UO-31): 71.2%; growth at 10 µM (PC-3): 65.2%; growth at 10 µM (MCF7): 40.3%; growth at 10 µM (MDA-MB-231): 107%; growth at 10 µM (Hs-578T): 99.8%; growth at 10 µM (BT-549): 71.9%; growth at 10 µM (T47D): 68.8%
C=C1CC[C@@H]2[C@](C)(COC(C)=O)[C@H](OC(C)=O)CC[C@@]2(C)[C@H]1CC(Nc1ccc(S(=O)(=O)Nc2nccc(C)n2)cc1)C1=CCOC1=O (stereo partly specified) | -19.2 | -1.85 | 0.79 | 156 | -12.1 | 48.4 | 46.9 | 9.64 | 68.2 | -42 | -28.2 | -49.6 | 78.7 | 0.23 | -7.05 | 45 | 24.2 | 25.8 | -45 | 10.5 | growth at 10 µM (SK-OV-3): 101%; growth at 10 µM (786-0): 32.5%; growth at 10 µM (CAKI-1): 61.4%; growth at 10 µM (SN12C): 25.1%; growth at 10 µM (TK-10): 83%; growth at 10 µM (UO-31): 33.4%; growth at 10 µM (PC-3): 41.5%; growth at 10 µM (MCF7): 0.14%; growth at 10 µM (MDA-MB-231): 13.3%; growth at 10 µM (Hs-578T): 68.6%; growth at 10 µM (BT-549): -2.66%; growth at 10 µM (T47D): 69.1%
